Experimental data from publication PMC3383025 (Molecular Cancer Therapeutics, 2009).
“And” between values parts separate entries of the source, which are not always exact repeats. Equal values may be shown once. Read-outs that look alike come from different tables or passages of the source.

Experiments:
[1] = molecular target: rabbit skeletal muscle SERCA pump (Oryctolagus cuniculus, UniProt P04191); assay: SERCA pump activity inhibition; type: biochemical
LNCaP cells [2] = assay: Intracellular free Ca+2; type: cell-based, human; conditions: for Intracellular free calcium: 10 min after exposure to 1 µmol/L, starting concentration ~40 nmol/L
AR protein = assay: Western blot analysis of AR protein; type: cell-based, human; conditions: LNCaP cells; for AR Protein (% of control): after 24 h of exposure to 1 µmol/L
LNCaP = assay: Clonogenic survival assay; type: cell-based, human; conditions: for CC50: read-out: Cell death of LNCaP LC50; for Killing ability LD50: loss of 50% clonogenic ability after 48 h exposure
LAPC-4 = assay: Clonogenic survival assay; type: cell-based, human; conditions: loss of 50% clonogenic ability after 48 h exposure
VCaP = assay: Clonogenic survival assay; type: cell-based, human; conditions: loss of 50% clonogenic ability after 48 h exposure
MDA-PC-2b = assay: Clonogenic survival assay; type: cell-based, human; conditions: loss of 50% clonogenic ability after 48 h exposure
CWR22Rv1 = assay: Clonogenic survival assay; type: cell-based, human; conditions: loss of 50% clonogenic ability after 48 h exposure
[3] = test system: androgen ablation refractory human prostate cancer lines; assay: Clonogenic survival assay, each of the five lines; type: cell-based; conditions: LNCaP, LAPC-4, VCaP, MDA-PCa-2b, CWR22Rv1
Procedure, shortened: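 Clonogenic survival of each prostate cancer line after 48 h exposure to a concentration series of test compound. LD₅₀ is the nmol/L concentration causing 50% loss of clonogenic ability.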

LNCaP cells [4] = assay: Percentage of cells in cycle, Ki67 flow cytometry; type: cell-based, human; conditions: TG exposure, untreated 91% ± 2%
AR mRNA = AR mRNA by reverse transcription-PCR; type: cell-based, human; conditions: LNCaP, LAPC-4 and CWR22Rv1 cells; 1 µmol/L TG, various times
total protein synthesis = assay: Total protein synthesis, S35-methionine incorporation; type: cell-based, human; conditions: LNCaP; at 24 hours post-TG exposure
Procedure, shortened: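 LNCaP cells were treated for 6 or 24 h (1 µmol/L test compound) and labelled with S³⁵-methionine for 30 min before lysis. Incorporation was measured as TCA-precipitable counts and expressed per cell as percent of incorporation in exponentially growing untreated cells.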

[5] = test system: AR-specific protein synthesis; type: cell-based, human
Procedure, shortened: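 LNCaP cells exposed to 1 µmol/L test compound for 6 or 24 h, then pulsed with S³⁵-methionine for 30 min before lysis. AR was immunoprecipitated from an aliquot of the labelled total protein with N-20 anti-AR antibody and Protein-A agarose beads, then Western blotted. AR-associated radioactivity was captured on X-ray film and quantitated by imaging.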

[6] = test system: IRE1-dependent XBP-1 processing; assay: ER stress: IRE1-dependent XBP-1/venus processing, fluorescent cells; type: cell-based, human
LNCaP cells [7] = conditions: over the next 18 to 36 hours after return to baseline; cited from earlier work
[8] = cited from earlier work

Sequence of rabbit skeletal muscle SERCA pump (P04191 1-994 isoform P04191-2): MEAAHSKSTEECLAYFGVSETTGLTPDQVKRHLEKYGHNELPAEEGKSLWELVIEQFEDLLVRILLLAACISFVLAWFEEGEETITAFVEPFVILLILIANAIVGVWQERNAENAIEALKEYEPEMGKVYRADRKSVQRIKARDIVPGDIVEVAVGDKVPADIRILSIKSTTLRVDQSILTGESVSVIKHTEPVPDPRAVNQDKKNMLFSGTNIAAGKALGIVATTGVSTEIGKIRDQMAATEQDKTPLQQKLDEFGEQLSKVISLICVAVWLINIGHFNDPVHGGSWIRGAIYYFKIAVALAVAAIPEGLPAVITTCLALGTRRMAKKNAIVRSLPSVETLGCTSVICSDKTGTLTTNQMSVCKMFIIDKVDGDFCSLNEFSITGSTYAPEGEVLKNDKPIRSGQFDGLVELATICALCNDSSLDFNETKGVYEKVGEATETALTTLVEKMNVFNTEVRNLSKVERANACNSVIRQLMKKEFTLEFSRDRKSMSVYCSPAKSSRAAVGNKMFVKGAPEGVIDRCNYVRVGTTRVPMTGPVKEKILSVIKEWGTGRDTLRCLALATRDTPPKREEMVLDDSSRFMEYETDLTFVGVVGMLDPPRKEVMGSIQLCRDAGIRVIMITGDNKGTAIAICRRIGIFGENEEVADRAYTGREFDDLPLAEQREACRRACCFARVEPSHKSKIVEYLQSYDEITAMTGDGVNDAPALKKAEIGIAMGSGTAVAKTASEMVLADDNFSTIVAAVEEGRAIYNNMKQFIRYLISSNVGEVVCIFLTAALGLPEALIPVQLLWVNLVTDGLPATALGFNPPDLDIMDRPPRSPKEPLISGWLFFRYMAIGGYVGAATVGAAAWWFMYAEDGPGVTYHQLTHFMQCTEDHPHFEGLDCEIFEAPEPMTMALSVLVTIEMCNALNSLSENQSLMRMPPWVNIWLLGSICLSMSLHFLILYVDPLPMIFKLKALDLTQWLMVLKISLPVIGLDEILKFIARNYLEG

Row | Compound | Intracellular free calcium (LNCaP cells [2]) | AR Protein (% of control) (AR protein) | Killing ability LD50 (LNCaP; LNCaP) | Killing ability LD50 (LAPC-4) | Killing ability LD50 (VCaP) | Killing ability LD50 (MDA-PC-2b) | Killing ability LD50 (CWR22Rv1) | host toxicity on systemic administration [8] | CC50 (LNCaP; after 48 h of exposure) | other results
1 | C/C=C(/C)C(=O)O[C@H]1C(C)=C2[C@H]([C@@H]1OC(=O)CCCCCCC)[C@@](C)(OC(C)=O)C[C@H](OC(=O)CCC)[C@@]1(O)[C@H]2OC(=O)[C@@]1(C)O [TG, Thapsigargin, reference compound] | 441 ± 35 nmol/L | 10 ± 2 % of control | 10 nmol/L and 10 ± 5 nmol/L | 25 ± 6 nmol/L | 20 ± 7 nmol/L | 43 ± 12 nmol/L | 38 ± 9 nmol/L | cannot be given systemically without host toxicity | – | IC50 [1]: 0.013 ± 0.002 µM; initial increase in Cai (LNCaP cells [2]; from ~40 nmol/L, within minutes): > 300 nmol/L; depletion of AR protein (AR protein; by 24 hours of TG exposure): 90%; CC50 (LNCaP; Homo sapiens, LNCaP, 48 h): 0.01 ± 0.005 µM; LD50 for each of the lines [3]: < 100 nmol/L; Ki67+ cells (LNCaP cells [4]; 24 hours): 25% ± 8%; Ki67+ cells (LNCaP cells [4]; 48 hours): > 10%; change in AR mRNA (AR mRNA): no change; inhibition of general protein synthesis (total protein synthesis): > 60%; decrease in rate of AR-specific protein synthesis ([5]; LNCaP cells, 1 µmol/L TG): > 90%; inhibition of AR-specific protein synthesis ([5]; LNCaP, at 24 hours post-TG exposure): > 90%; percent of fluorescent (ER-stressed) cells ([6]; XBP-1/venus-transfected LNCaP and CWR22Rv1, 500 µmol/L TG, by 24 hours): > 80%; delayed sustained increase in Cai (LNCaP cells [7]): > 1 µmol/L
2 | alanyl-12ADT [Analog A12ADT] | 410 ± 45 nmol/L | 15 ± 4 % of control | 8 ± 4 nmol/L | 28 ± 7 nmol/L | 23 ± 9 nmol/L | 40 ± 6 nmol/L | 38 ± 11 nmol/L | – | 0.008 ± 0.004 µM | –
3 | C/C=C(/C)C(=O)O[C@H]1C(C)=C2[C@H]([C@@H]1OC(=O)CCCCCCC)[C@@](C)(OC(C)=O)C[C@H](OC(=O)CCCCCCCCCCCN)[C@@]1(O)[C@H]2OC(=O)[C@@]1(C)O [Analog 12ADT, 8-O-(12-dodecanyl)-8-O-debutanoyl TG] | 369 ± 23 nmol/L | 14 ± 3 % of control | 55 ± 12 nmol/L | 80 ± 19 nmol/L | 67 ± 25 nmol/L | 95 ± 35 nmol/L | 85 ± 27 nmol/L | cannot be given systemically without host toxicity | 0.055 ± 0.012 µM | –
4 | C/C=C(/C)C(=O)O[C@H]1C(C)=C2[C@H]([C@@H]1OC(=O)CCCCCCC)[C@@](C)(OC(C)=O)C[C@H](OC(=O)CCCCCCCCCCCNC(=O)C[C@H](N)C(=O)O)[C@@]1(O)[C@H]2OC(=O)[C@@]1(C)O [Analog D12ADT, asparty-12ADT] | 385 ± 40 nmol/L | 11 ± 6 % of control | 40 ± 12 nmol/L | 55 ± 9 nmol/L | 70 ± 18 nmol/L | 51 ± 12 nmol/L | 39 ± 7 nmol/L | – | 0.04 ± 0.012 µM | –
5 | leucyl-12ADT [Analog L12ADT] | 414 ± 44 nmol/L | 8 ± 4 % of control | 14 ± 8 nmol/L | 32 ± 9 nmol/L | 25 ± 11 nmol/L | 42 ± 5 nmol/L | 34 ± 16 nmol/L | – | 0.014 ± 0.008 µM | cells with IRE1-dependent XBP-1 processing (flow cytometric GFP) ([6]; LNCaP, 500 nmol/L, within 24 h): all cells
